A selection: hits, their analogues and other compounds. The true share with any hit is near 2.5%.
GalR3 antagonist = GalR3 antagonists in HEK293 cells, primary screen, cell-based, fluorescence readout | inhibition, % at 3 µM | HEK293 GalR3-CNG cAMP membrane potential fluorescence; galR3 body fused to GalR1 C-terminus | 360,000 compounds, 0.44% hits | Galanin receptor type 3 (Homo sapiens), O60755;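 active means inhibition above the screen-wide average plus 3 SD, cut at about 13% in these data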;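 further: forskolin and galanin both at EC90 stimulate the cells; cAMP rise reported by CNG channel membrane potential dye signal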
Target sequence (O60755 1-299 limits assumed): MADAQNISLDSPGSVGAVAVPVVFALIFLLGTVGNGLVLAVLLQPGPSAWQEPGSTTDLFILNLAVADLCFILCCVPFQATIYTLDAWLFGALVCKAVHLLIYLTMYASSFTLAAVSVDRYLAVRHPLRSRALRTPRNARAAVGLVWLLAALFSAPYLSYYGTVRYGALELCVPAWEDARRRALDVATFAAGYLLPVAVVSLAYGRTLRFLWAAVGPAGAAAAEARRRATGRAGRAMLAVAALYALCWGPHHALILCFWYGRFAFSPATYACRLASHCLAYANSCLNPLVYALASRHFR
MsrA act = bovine MsrA enzyme activators, primary screen, biochemical, absorbance, HTS; purified bovine MsrA, absorbance read-out; activation, % at 10.6 µM; 360,000 compounds, 0.3% hits; AID 602163, 2012; in the data active means activation above about 7.5%
MsrA inh = bovine MsrA enzyme inhibitors, primary screen, biochemical, absorbance, HTS; Methionine sulfoxide reductase A (Bos taurus); purified bovine MsrA, absorbance read-out; inhibition, % at 15.5 µM; 360,000 compounds, 0.75% hits
NR2E3 ag-1 = NR2E3 agonists in two-hybrid cells, primary screen, cell-based, luminescence, CHO-S, Gal4-NCOR/VP16-NR2E3; Photoreceptor-specific nuclear receptor (Homo sapiens), Q9Y5X4; luciferase; inhibition of corepressor binding, % at 3.98 µM; 360,000 compounds, 0.35% hits;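 active means inhibition above the mean of all tested compounds plus 3 SD, cut at about 70% in these data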;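 further: higher means lower luciferase signal from less NR2E3 corepressor binding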
NadD inh = inhibitors of S. aureus NadD, primary screen, biochemical, colorimetric, uHTS | Nicotinate-nucleotide adenylyltransferase NadD (Staphylococcus aureus N315) | purified NadD enzyme, colorimetric absorbance read-out | inhibition, % at 20 µM | 360,000 compounds, 0.78% hits | AID 602399, 2012; in the data active means inhibition above about 26%
NR2E3 ag-2 = inhibitors of NR2E3-RetCOR corepressor binding, primary screen, NR2E3 agonist project, biochemical, TR-FRET, GST-NR2E3, biotin-RetCOR; 320,000 compounds, 0.12% hits; inhibition of corepressor binding, % at 4.78 µM; 1536-well; AID 2300, 2010; Photoreceptor-specific nuclear receptor (Homo sapiens), Q9Y5X4;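 active means percent inhibition above the cutoff of mean plus 3 SD of all tested compounds, set per screening campaign, cut at about 20% in these data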
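System: GST-tagged NR2E3 plus biotinylated RetCOR corepressor; Amount: 1.35 nM GST-tagged NR2E3 final; Dosing: single nominal compound dose of 4.8 µM; Schedule: 5 h incubation at 4 °C; Technique: TR-FRET with europium anti-GST and streptavidin-D2, 340 nm excitation; Controls: biotin wells as high control, 0.6% DMSO wells as low control.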
MsrA conf = bovine MsrA inhibitors, retest, confirmation, biochemical, absorbance, HTS | shares compounds with MsrA inh | purified bovine MsrA, absorbance read-out | inhibition, % at 15.5 µM | 2,300 compounds, 41% hits;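 further: coupled to thioredoxin reductase with NADPH and selenocystamine and DMSO as substrate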
Numbers stand for hits; i = inactive; nt = not tested or not shown. Unless noted, no stated cut-off is given here; in the data, active means inhibition above about 4.5%; inactive means the rest.

SMILES | GalR3 antagonist | MsrA act | MsrA inh | NR2E3 ag-1 | NadD inh | NR2E3 ag-2 | MsrA conf
CC1C/C(=C/c2ccccn2)C(=O)/C(=C/c2ccccn2)C1 (stereo not given) | nt | i | nt | i | i | i | nt
CN(C)c1ccc(C(=O)c2ccccc2C(=O)O)c(O)c1 | i | i | 6.4 | i | i | i | 5.8
CC(C)(CS(=O)(=O)[O-])NC(=O)CC[N+](C)(C)CCO | i | i | i | i | i | i | nt
COCCNC(=O)Cn1cc(C(=O)c2ccco2)c2ccccc21 | i | i | 7.2 | i | i | i | i
CCOc1ccc2[nH]c3c(N4CCc5ccccc5C4)ncnc3c2c1 | i | i | i | i | i | i | nt
COc1ccc(C(C)=O)cc1CN1C(=O)NC(CC(C)C)C1=O (stereo not given) | i | i | i | i | i | i | nt
NCC(=O)Nc1ccc(Cl)cc1C(=O)c1ccc[nH]1 | i | i | 5.0 | i | i | nt | i
C=CC[C@@H](CC(=O)N(CCO)Cc1ccccc1)C(=O)N[C@@H](COC(=O)[C@@H](CC=C)Cc1ccc(F)cc1)Cc1ccccc1 | i | i | i | i | i | nt | nt
Cc1cc(C)cc(N2CN=c3s/c(=C\c4ccco4)c(=O)n3C2)c1 | i | i | i | i | i | i | nt
N#C/C(=C/c1ccc(CNS(=O)(=O)c2ccccc2)o1)C(=O)NCc1ccccc1 | i | i | 4.8 | i | i | i | i
COc1cc(CN2C[C@@H](CO)O[C@@H](n3cnc4c(NCc5ccco5)ncnc43)C2)cc(OC)c1OC | i | i | i | i | i | nt | nt
Cc1c(C(=O)OCC(=O)N2CCCC2)cccc1[N+](=O)[O-] | i | i | i | i | i | i | nt
COc1cc(NC(=O)C(C)C)ccc1NC(=O)c1cc2ccccc2o1 | i | i | i | i | i | i | nt
CCC(=O)c1ccc(/C=C/c2nc3ccccc3n2C)o1 | i | i | 5.2 | i | i | i | i
O=C(O)CSc1cc(NS(=O)(=O)c2cccc([N+](=O)[O-])c2)c2ccccc2c1O | i | i | 20 | i | i | nt | i
NNC(=O)c1ccc(CN2C(=O)c3cccc4cccc2c34)cc1 | i | i | i | i | i | i | nt
Cc1c(N=Nc2ccc(O)cc2)c(=O)n(-c2ccccc2)n1C | i | i | 5.2 | i | i | i | i
CCOc1ccc(S(=O)(=O)NCCC(=O)NCCCSc2ccccc2)cc1 | i | i | i | i | i | i | nt
CC(/C=C/c1ccc2c(c1)OCO2)=N/NC(=O)c1ccc(C)nc1 | i | i | 5.4 | i | i | i | 7.1
CCCc1[nH][nH]c(=O)c1C(c1cccc(Cl)c1)C(C#N)C#N (stereo not given) | i | i | i | i | i | i | nt
COc1cc(/C=N/NC(=S)Nc2cccc(C(=O)O)c2)cc(OC)c1OC | i | i | 5.1 | i | i | i | i
CCOC(=O)N1CCC(Nc2c(-c3ccc(C)cc3)c(=O)c2=O)CC1 | i | i | 4.9 | i | i | i | i
COc1cc(/C=N/NC(=O)C(Cc2c[nH]c3ccccc23)NC(=O)OCc2ccccc2)cc([N+](=O)[O-])c1O (stereo not given) | i | i | 5.8 | i | 42 | i | 5.2
Cc1noc(C)c1CSCC(=O)N(C)CC(=O)Nc1ccc(F)cc1 | i | i | i | i | i | i | nt
COc1ccc(/C(O)=C(\C#N)c2nc3ccccc3n2C)cc1OC | i | i | 6.9 | i | i | i | 6.0
SMILES | GalR3 antagonist | MsrA act | MsrA inh | NR2E3 ag-1 | NadD inh | NR2E3 ag-2 | MsrA conf
CCOC(CNC(=O)c1[nH]c(C(F)(F)F)nc1-c1ccccc1)OCC | i | i | i | i | i | nt | nt
Cc1ncc(CO)c(/C=N/Nc2cccc(Cl)n2)c1O | i | i | 9.4 | i | i | i | i
O=C1OC(c2ccccc2)=N/C1=C\N1CCCCC1 | i | i | 5.7 | i | i | i | 6.9
CCOC(=O)CN1N=C(/C=C/c2ccc(OCC)cc2)CCC1=O | i | i | 7.2 | i | i | i | i
COc1ccccc1CNC(=O)CCNC(=O)Cn1ccc2ccccc2c1=O | i | i | i | i | i | i | nt
Nc1nnc(CCOc2ccc(Cl)cc2)s1 | i | i | i | i | i | i | nt
O=C(O)c1ccc(/C=C/c2ccc3cccc(O)c3n2)cc1 | i | i | 5.6 | i | i | nt | 5.3
CN1C(=O)C2(NCCc3c2[nH]c2ccccc32)c2ccccc21 (stereo not given) | i | i | i | i | i | i | nt
CC(C)Cn1cnc2c(Sc3c([N+](=O)[O-])ncn3C)nc(N)nc21 | i | i | 7.7 | i | i | nt | i
COc1ccc(/C=C(\NC(=O)c2ccco2)C(=O)Nc2ccc(C(C)=O)cc2)cc1 | i | i | 5.4 | i | i | nt | 6.2
N#C/C(=C\c1ccc(-c2cccc(C(F)(F)F)c2)o1)C(=O)Nn1cnnc1 | i | i | 4.8 | i | i | i | i
C/C(=N\Nc1ccc(Cl)c(C(=O)O)c1)c1cc2ccccc2o1 | i | i | 5.4 | i | i | i | 5.8
Cc1nn(CCC(N)=S)c2nc(-c3cccs3)cc(C(F)(F)F)c12 | i | i | 4.8 | i | i | i | i
COc1ccc(S(=O)(=O)N2CCCc3ccccc32)cc1OC | i | i | i | i | i | i | nt
CC(C)S(=O)(=O)C1=NSC2=NC(=O)/C(=C\c3ccc(-c4cccc(C(=O)O)c4)o3)C(=N)N21 | i | i | i | i | i | nt | nt
CCCN1CCC(=O)N(CCSc2ccc(NC(C)=O)cc2)CC1 | i | i | i | i | i | i | nt
Cc1nnc(N/N=C/c2c(Cl)cccc2Cl)n1N | i | i | i | i | i | i | nt
COc1ccc(C(=O)Nc2ccc(Cc3ccncc3)cc2)cc1Br | i | i | i | i | i | i | nt
CCCCNC(=O)c1cc([N+](=O)[O-])[nH]n1 | i | i | i | i | i | i | nt
Cc1ccc(C2=N/C(=C\N(C)C)C(=O)O2)cc1 | i | i | 5.2 | i | i | i | 5.5
CCCCn1cnc2c(Sc3c([N+](=O)[O-])ncn3C)nc(N)nc21 | i | i | 5.2 | i | i | nt | i
CC(/C=C/c1ccc2c(c1)OCO2)=N/NC(=O)c1ccncc1 | i | i | 5.6 | i | i | i | 8.6
CNC(=O)/C(C#N)=C/c1ccc(-c2ccccc2[N+](=O)[O-])o1 | i | i | i | i | i | i | nt
c1ccc2c(c1)nc(-c1ccncc1)n1nnnc21 | i | i | 13 | i | i | i | 12
Cc1cccc(NC(=O)/C=C/c2cccs2)n1 | i | i | 5.0 | i | i | i | i
O=C1CC(C(=O)Nc2ccc(F)cc2)S/C(=N\N=C\c2ccco2)N1 (stereo not given) | i | i | 6.3 | i | i | i | 5.0

Screens: PubChem, several laboratories
